Measured values reported in ChEMBL document CHEMBL3526015, “Metabolism of the c-Fos/activator protein-1 inhibitor T-5224 by multiple human UDP-glucuronosyltransferase isoforms” (Drug Metab Dispos, 2011).

Legend:
Assay type in all cases: ADME
Liver microsome [1] = test: Drug metabolism in human liver microsomes assessed as T-5224 acyl O-glucuronide formation at 10 uM after 10 mins in presence of beta-estradiol by HPLC method
In short: (§1)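 Pooled human liver microsomes or recombinant UGT1A1 were incubated with 10 μM T-5224, 2 mM UDPGA and β-estradiol at 0–500 μM (2% DMSO), in Tris-HCl/MgCl2/alamethicin buffer. Incubation was 10 min (liver microsomes) or 60 min (UGT1A1) at 37°C. G2/G3 were read by HPLC at 290 nm, as mean ± SD, n = 3.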

[2] = molecular target: T1, UDP-glucuronosyltransferase 1A8 (Homo sapiens, UniProt Q9HAW9); test: Substrate inhibition of human UGT1A8-mediated T-5224 hydroxyl O-glucuronide formation after 10 to 60 mins in presence of UDP-glucuronic acid by HPLC method
T1 sequence (Q9HAW9 whole entry): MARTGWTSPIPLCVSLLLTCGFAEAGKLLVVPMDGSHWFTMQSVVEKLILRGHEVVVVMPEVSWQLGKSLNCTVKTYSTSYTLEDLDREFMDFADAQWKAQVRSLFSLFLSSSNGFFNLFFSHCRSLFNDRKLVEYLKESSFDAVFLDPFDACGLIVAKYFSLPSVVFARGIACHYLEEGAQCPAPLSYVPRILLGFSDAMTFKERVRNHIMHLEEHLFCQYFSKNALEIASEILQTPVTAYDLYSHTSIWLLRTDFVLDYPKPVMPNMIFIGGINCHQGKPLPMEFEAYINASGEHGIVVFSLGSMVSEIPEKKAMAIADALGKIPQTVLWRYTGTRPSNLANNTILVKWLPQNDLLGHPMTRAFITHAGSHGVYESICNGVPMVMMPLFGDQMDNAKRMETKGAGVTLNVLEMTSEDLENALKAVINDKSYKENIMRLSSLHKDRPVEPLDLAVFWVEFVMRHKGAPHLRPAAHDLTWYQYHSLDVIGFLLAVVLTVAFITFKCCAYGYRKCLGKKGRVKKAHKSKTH
In short: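 Recombinant human UGT1A1, UGT1A3 or UGT1A8 from baculovirus-infected insect cells (0.1 mg protein/mL) in 50 mM Tris-HCl pH 7.5, 8 mM MgCl2, alamethicin, 2% DMSO. T-5224 at 1–50 μM with 2 mM UDPGA for 60 min at 37°C. HPLC with UV at 290 nm. Triplicates fitted to a substrate-inhibition model. kcat uses UGT content quantified by immunoblot against recombinant UGT1A1/UGT2B4 standards.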

Liver microsome [3] = test: Drug metabolism in human liver microsomes assessed as T-5224 hydroxyl O-glucuronide formation at 10 uM after 10 mins in presence of beta-estradiol by HPLC method
In short: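 Pooled liver microsomes (0.5 mg protein/mL) with 10 μM T-5224, 2 mM UDPGA and β-estradiol at 0–500 μM, 2% DMSO, in 50 mM Tris-HCl pH 7.5, 8 mM MgCl2 and alamethicin. Incubated 10 min at 37°C, stopped with acetonitrile. Glucuronides measured by HPLC at 290 nm; mean ± SD, n = 3.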

Liver microsome [4] = test: Drug metabolism in pooled human liver microsomes assessed as T-5224 hydroxyl O-glucuronide formation at 10 uM after 10 mins by HPLC method
In short: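 T-5224 at 10 μM incubated for 10 min at 37°C with UDPGA (2 mM) in pooled liver (0.5 mg protein/mL) or intestinal (0.25 mg protein/mL) microsomes. Buffer was 50 mM Tris-HCl pH 7.5 with 8 mM MgCl2 and alamethicin, after 5 min preincubation. Stopped with acetonitrile; glucuronides quantified by HPLC at 290 nm.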

Cytochrome P450 1A2 = molecular target: T2, Cytochrome P450 1A2 (Homo sapiens, UniProt P05177); test: Drug metabolism assessed as human CYP1A2-mediated metabolite formation at 2 uM after 30 mins by HPLC method; settings: recombinant enzyme, 0.5 h
T2 sequence (P05177 whole entry): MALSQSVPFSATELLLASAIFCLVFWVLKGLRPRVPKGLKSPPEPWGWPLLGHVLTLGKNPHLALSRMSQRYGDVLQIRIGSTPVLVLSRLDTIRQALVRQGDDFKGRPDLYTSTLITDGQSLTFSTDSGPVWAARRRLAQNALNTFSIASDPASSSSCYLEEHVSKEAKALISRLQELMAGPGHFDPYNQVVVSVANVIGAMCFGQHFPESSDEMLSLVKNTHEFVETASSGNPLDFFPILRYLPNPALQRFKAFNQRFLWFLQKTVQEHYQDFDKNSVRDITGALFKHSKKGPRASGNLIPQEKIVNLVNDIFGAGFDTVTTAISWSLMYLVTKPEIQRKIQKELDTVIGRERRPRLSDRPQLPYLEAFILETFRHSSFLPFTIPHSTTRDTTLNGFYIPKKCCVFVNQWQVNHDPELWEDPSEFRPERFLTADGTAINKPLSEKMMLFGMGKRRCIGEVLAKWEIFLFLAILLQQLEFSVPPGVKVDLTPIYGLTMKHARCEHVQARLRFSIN
In short: (§2)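 Each recombinant human P450 was used at 50 pmol/mL with an NADPH-generating system and 2 μM 14C-T-5224 (0.5% DMSO final). Buffer was 100 mM Tris-HCl pH 7.5, except 100 mM potassium phosphate pH 7.4 for CYP2A6 and CYP2C9*1. Incubation ran 30 min at 37°C and was stopped with acetonitrile/methanol. Radioactive metabolite peaks were detected by C18 HPLC.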

[5] = Drug metabolism assessed as human CYP2C9*1-mediated metabolite formation at 2 uM after 30 mins by HPLC method; settings: 0.5 h; in short: as §2
[6] = molecular target: T3, UDP-glucuronosyltransferase 1A1 (Homo sapiens, UniProt P22309); test: Drug metabolism assessed as human UGT1A1-mediated T-5224 acyl O-glucuronide formation at 10 uM […] in presence of beta-estradiol by HPLC method; settings: recombinant enzyme; in short: as §1
T3 sequence (P22309 whole entry): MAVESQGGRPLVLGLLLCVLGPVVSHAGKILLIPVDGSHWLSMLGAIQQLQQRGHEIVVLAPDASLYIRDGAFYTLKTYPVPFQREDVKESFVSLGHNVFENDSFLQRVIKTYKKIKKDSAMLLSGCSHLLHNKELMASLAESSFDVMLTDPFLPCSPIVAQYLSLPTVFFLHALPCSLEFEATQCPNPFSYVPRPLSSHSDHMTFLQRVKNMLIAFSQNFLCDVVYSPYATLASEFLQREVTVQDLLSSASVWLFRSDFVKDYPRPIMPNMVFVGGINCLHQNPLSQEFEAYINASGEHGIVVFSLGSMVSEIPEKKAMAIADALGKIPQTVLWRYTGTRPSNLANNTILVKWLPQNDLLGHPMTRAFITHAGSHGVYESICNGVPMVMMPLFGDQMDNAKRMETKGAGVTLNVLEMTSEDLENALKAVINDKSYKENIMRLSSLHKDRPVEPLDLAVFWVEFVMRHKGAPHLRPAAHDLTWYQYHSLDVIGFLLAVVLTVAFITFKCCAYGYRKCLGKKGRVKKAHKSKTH

For O=C(O)CCc1cc(C(=O)c2ccc(OC3CCCC3)cc2O)ccc1OCc1ccc2c(O)noc2c1, the Drug metabolism (Liver microsome [1]) was “metabolite_not_detected”, the Ki [2] was 3.64 µM and the Drug metabolism (Liver microsome [3]) was “metabolite_detected”. The Drug metabolism (Liver microsome [4]) was “metabolite_detected”, the Drug metabolism (Cytochrome P450 1A2) was “metabolite_not_detected” and the Drug metabolism [5] was “metabolite_not_detected”. For the same compound, the Drug metabolism [6] was “metabolite_not_detected”.
